What is called inhibition is the drop in the measured response relative to a control, in per cent. Usually pKa stands for the pH at which an ionisable group is half protonated.

The target in the first data set is Aldo-keto reductase family 1 member B1 (Rattus norvegicus) (UniProt P07943). The data set is described as follows: Inhibition of rat lens aldose reductase at 50 uM. In a few lines:
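Enzyme partially purified from rat lenses. Each compound was tested at a single concentration of 50 μM, and percent inhibition was determined by the Hayman and Kinoshita method.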
Regarding `O=C1NOC(=O)C1CCOc1ccccc1` (configuration not stated), the inhibition was 35%.
The compound `O=C1NOC(=O)C1c1cccnc1` (configuration not stated) gave an inhibition of 37%.
On to `CC(=O)Nc1ccc(C2(C)C(=O)NOC2=O)cc1` (configuration not stated), for which the inhibition amounted to 16%.
On to `COc1cccc(C2C(=O)NOC2=O)c1` (configuration not stated), for which the inhibition amounted to 75%.
As to `O=C1NOC(=O)C1CC[S+]([O-])c1ccccc1` (configuration not stated), the inhibition worked out at 19%.
Regarding `O=C1NOC(=O)C1CCS(=O)(=O)c1ccccc1` (configuration not stated), the inhibition worked out at 32%.
On to `O=C1NOC(=O)C12Cc1cccc3cccc(c13)C2`, for which the inhibition came to 5.1%.
Still for that read-out and setting: with `O=C(O)CN1C(=O)c2cccc3cccc(c23)C1=O` the figure was 87%; with `O=C1NOC(=O)C1c1ccccc1C(F)(F)F` (configuration not stated), 80%; with `O=C1NOC(=O)C1c1ccccn1` (configuration not stated), 6.5%.
Compound `COc1ccccc1C1C(=O)NOC1=O` (configuration not stated) registered an inhibition of 0%.

Test system in another data set: not listed separately
The data set is described as follows: pKa value for the compound was determined. It counts as physicochemical.
For `O=C1NC(=O)[C@@]2(CCOc3ccc(F)cc32)N1` [SORBINIL], the pKa is 7.85.

The values are drawn from ChEMBL document CHEMBL1122083, “Isoxazolidine-3,5-diones as lens aldose reductase inhibitors” (J Med Chem, 1982).
